From ChEMBL document CHEMBL1121898, “Potential antiestrogens. Synthesis and evaluation of mammary tumor inhibiting activity of 1,2-dialkyl-1,2-bis(3'-hydroxyphenyl)ethanes” (1981)
Blank lines part the entries; values can stand above or below the compound they belong to. Calls of active or inactive are those of the source. The calls are words filed in the database; no cut-off is given here.

How the values were obtained:
[1] = tested on: Estrogen receptor (Bos taurus); assay: Displacement of [3H]estradiol from calf estrogen receptor
[2] = target: T1, Estrogen receptor (Mus musculus) (UniProt O08537+P19785); assay: Antiestrogenic activity in uterotrophic test in mice at 240 ug; format: functional
Procedure, shortened: (§1)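 Immature female NMRI mice, 20 days old (14.5 ± 1.2 g), randomly grouped 10 per group. Each received a daily sc injection for 3 days of 0.1 mL olive oil solution containing test compound, together with estrone to stimulate uterine growth. Uteri were removed 24 h after the last injection and weighed. Results are reported as % inhibition of the estrone-stimulated uterine weight gain, mean ± SD.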

[3] = target: T1, Estrogen receptor (Mus musculus); assay: Estrogenic activity in uterotrophic test in mice at 533 ug; format: functional
Procedure, shortened: (§2)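 Immature (20-day-old) female NMRI mice, 14.5 ± 1.2 g, randomized into groups of 10. Given the test compound sc daily for 3 days in 0.1 mL olive oil. Uteri removed 24 h after the last injection; uterine weight taken as the read-out, means ± SD. Dose in μg.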

[4] = target: T1, Estrogen receptor (Mus musculus); assay: Antiestrogenic activity in uterotrophic test in mice at 27 ug; format: functional
Procedure, shortened: as §1

Mus musculus [5] = species on record: Mus musculus; assay: Vaginal cornification test in mice at 0 ug; predominant cellular component leucocytes (diestrus); format: functional, organism-based
Procedure, shortened: (§3)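 Female NMRI mice (~15 g) were ovariectomized; castration was confirmed at 10 days by leucocyte smears. Mice were primed with estradiol 3-benzoate 0.2 μg, and only responders showing estrus were kept. Groups of three received sc test compound in 0.1 mL olive oil daily for 3 days. Saline vaginal smears were taken 6, 24, 30, 48 and 54 h after the last dose and scored by Allen-Doisy.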

[6] = target: T1, Estrogen receptor (Mus musculus); assay: Inhibitory activity in mouse uterine weight test at 5 ug; format: functional
Procedure, shortened: (§4)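 Antiuterotrophic (Dorfman) assay in immature 20-day-old female NMRI mice, groups of 10. Uterine growth was stimulated with estrone (0.1 μg) and the test compound was given alongside it, sc daily for 3 days in 0.1 mL olive oil. Uteri were taken 24 h after the last dose. Uterine weight is reported as means ± SD and inhibition as % of the estrone-stimulated response.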

Mus musculus [7] = species on record: Mus musculus; assay: Vaginal cornification test in mice at 2.7 ug; predominant cellular component leucocytes (diestrus); format: functional, organism-based
[8] = target: T1, Estrogen receptor (Mus musculus); assay: Antiestrogenic activity in uterotrophic test in mice at 5 ug; format: functional
Procedure, shortened: as §1

[9] = target: T1, Estrogen receptor (Mus musculus); assay: Estrogenic activity in uterotrophic test in mice at 60 ug; format: functional
Procedure, shortened: as §2

Mus musculus [10] = species on record: Mus musculus; assay: Predominant components of vaginal smear at a compound concentration of 80 ug was determined using vaginal cornification test; leucocytes (</= 50%), nucleated and cornified, nucleated cellscharacteristic of antiestrogens; format: functional, organism-based
Mus musculus [11] = species on record: Mus musculus; assay: Vaginal cornification test in mice at 5 ug; predominant cellular component leucocytes (diestrus); format: functional, organism-based
Procedure, shortened: as §3

[12] = target: T1, Estrogen receptor (Mus musculus); assay: Inhibitory activity in mouse uterine weight test at 2.7 ug; format: functional
Procedure, shortened: as §4

[13] = target: T1, Estrogen receptor (Mus musculus); assay: Estrogenic activity in uterotrophic test in mice at 2 ug; format: functional
Procedure, shortened: (§5)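 Uterine growth stimulation in immature female NMRI mice, 20 days old (14.5 ± 1.2 g), 10 per group. Test compound in 0.1 mL olive oil was given sc daily for 3 days. Uteri were excised 24 h after the final injection and weighed. Effect is reported as mean ± SD.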

[14] = target: T1, Estrogen receptor (Mus musculus); assay: Antiestrogenic activity in uterotrophic test in mice at 0 ug; format: functional
Procedure, shortened: as §1

[15] = target: T1, Estrogen receptor (Mus musculus); assay: Estrogenic activity in uterotrophic test in mice at 180 ug; format: functional
Procedure, shortened: as §5

Mus musculus [16] = species on record: Mus musculus; assay: Vaginal cornification test in mice at 27 ug; predominant cellular component leucocytes (diestrus); format: functional, organism-based
[17] = target: T1, Estrogen receptor (Mus musculus); assay: Inhibitory activity in mouse uterine weight test at 240 ug; format: functional
Procedure, shortened: as §4

[18] = target: T1, Estrogen receptor (Mus musculus); assay: Estrogenic activity in uterotrophic test in mice at 0 ug; format: functional
Procedure, shortened: as §5

Mus musculus [19] = species on record: Mus musculus; assay: Predominant components of vaginal smear at a compound concentration of 240 ug was determined using vaginal cornification test; leucocytes (</= 50%), nucleated and cornified, nucleated cellscharacteristic of antiestrogens; format: functional, organism-based
[20] = target: T1, Estrogen receptor (Mus musculus); assay: Inhibitory activity in mouse uterine weight test at 27 ug; format: functional
Procedure, shortened: as §4

[21] = target: T1, Estrogen receptor (Mus musculus); assay: Estrogenic activity in uterotrophic test in mice at 20 ug; format: functional
Procedure, shortened: as §5

[22] = target: T1, Estrogen receptor (Mus musculus); assay: Inhibitory activity in mouse uterine weight test at 80 ug; format: functional
Procedure, shortened: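 Immature female NMRI mice, 20 days old (14.5 ± 1.2 g), in random groups of 10. They received sc injections daily for 3 days of 0.1 mL olive oil containing test compound, with estrone 0.1 μg given to stimulate uterine growth. Uteri were removed 24 h after the last injection and weighed (mean ± SD). Result is percent inhibition of the estrone-stimulated uterine weight gain.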

[23] = target: T1, Estrogen receptor (Mus musculus); assay: Antiestrogenic activity in uterotrophic test in mice at 80 ug; format: functional
Procedure, shortened: as §1

[24] = target: T1, Estrogen receptor (Mus musculus); assay: Antiestrogenic activity in uterotrophic test in mice at 2.7 ug; format: functional
Procedure, shortened: as §1

Mus musculus [25] = species on record: Mus musculus; assay: Vaginal cornification test in mice at 0.1 ug; cornified nonnucleated cells present (estrus); format: functional, organism-based
MCF7 [26] = assay: Inhibition of estrogen receptor positive MCF-7 cell proliferation as cell number after 10 days at 10e-8 M; format: functional, Homo sapiens
Procedure, shortened: (§6)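 MCF-7 cells were grown in McCoy's 5a medium with fetal bovine serum stripped by DCC (0.5 h, 45 °C). Compounds were dissolved in ethanol (final ≤0.5%) and diluted in complete medium. Cells were seeded at 5×10^4 cells/plate. On day 10, three replicate plates per group were counted by Coulter counter, three counts per plate. Percent T/C = test/control. In a retest, compounds were given at 10^-7 M with 17β-estradiol at 10^-7 or 10^-8 M.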

MCF7 [27] = assay: Inhibition of estrogen receptor positive MCF-7 cell proliferation as percent treated/control cell number after 10 days at 10e-6 M; format: functional, Homo sapiens
Procedure, shortened: as §6

MCF7 [28] = assay: Inhibition of estrogen receptor positive MCF-7 cell proliferation as percent treated/control cell number after 10 days at 10e-7 M; format: functional, Homo sapiens
Procedure, shortened: as §6

MCF7 [29] = assay: Inhibition of estrogen receptor positive MCF-7 cell proliferation as percent treated/control cell number after 10 days at 10e-8 M; format: functional, Homo sapiens
Procedure, shortened: as §6

MCF7 [30] = assay: Inhibition of estrogen receptor positive MCF-7 cell proliferation as cell number after 10 days at 10e-7 M; format: functional, Homo sapiens
Procedure, shortened: as §6

MCF7 [31] = assay: Inhibition of estrogen receptor positive MCF-7 cell proliferation as cell number after 10 days at 10e-6 M; format: functional, Homo sapiens
Procedure, shortened: as §6

T1 sequence (O08537 whole entry, looked up): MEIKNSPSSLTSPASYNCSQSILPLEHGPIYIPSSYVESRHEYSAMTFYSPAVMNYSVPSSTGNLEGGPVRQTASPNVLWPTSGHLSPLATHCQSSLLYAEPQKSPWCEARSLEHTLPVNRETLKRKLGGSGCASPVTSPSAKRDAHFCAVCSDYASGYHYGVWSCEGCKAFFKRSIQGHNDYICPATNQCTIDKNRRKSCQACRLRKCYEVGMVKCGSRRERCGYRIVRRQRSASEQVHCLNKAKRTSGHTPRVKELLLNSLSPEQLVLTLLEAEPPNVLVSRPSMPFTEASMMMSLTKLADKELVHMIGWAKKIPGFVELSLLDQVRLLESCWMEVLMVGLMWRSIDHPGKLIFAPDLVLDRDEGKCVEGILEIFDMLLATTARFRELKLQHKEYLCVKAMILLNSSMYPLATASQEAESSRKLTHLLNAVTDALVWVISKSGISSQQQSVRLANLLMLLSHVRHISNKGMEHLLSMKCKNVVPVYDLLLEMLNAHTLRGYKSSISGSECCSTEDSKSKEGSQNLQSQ
T1 sequence (P19785 whole entry, looked up): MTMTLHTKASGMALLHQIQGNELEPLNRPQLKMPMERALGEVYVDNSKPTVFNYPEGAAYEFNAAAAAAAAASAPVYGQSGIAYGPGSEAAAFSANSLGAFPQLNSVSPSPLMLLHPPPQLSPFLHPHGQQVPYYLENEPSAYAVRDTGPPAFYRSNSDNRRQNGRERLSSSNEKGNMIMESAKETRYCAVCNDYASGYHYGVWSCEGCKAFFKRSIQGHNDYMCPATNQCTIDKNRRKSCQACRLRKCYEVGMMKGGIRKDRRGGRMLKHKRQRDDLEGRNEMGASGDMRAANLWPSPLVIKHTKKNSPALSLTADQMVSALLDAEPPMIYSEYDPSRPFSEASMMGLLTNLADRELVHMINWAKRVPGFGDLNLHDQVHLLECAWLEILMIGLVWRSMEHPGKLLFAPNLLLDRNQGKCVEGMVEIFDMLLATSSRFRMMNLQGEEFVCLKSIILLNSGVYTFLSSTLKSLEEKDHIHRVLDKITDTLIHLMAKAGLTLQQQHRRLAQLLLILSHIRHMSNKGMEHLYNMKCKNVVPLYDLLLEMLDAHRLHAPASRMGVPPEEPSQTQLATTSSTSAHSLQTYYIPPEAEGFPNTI

- Ka [1]: 110000 M⁻¹
- Effect [2]: 31.7
- Effect [3]: 31.3
- Effect [4]: 33.2
- inhibition [6]: 18%
- Effect [8]: 34.1
- Effect [9]: 19
- inhibition [12]: 4%
- Effect [13]: 11.8
- Effect [14]: 11.4
- Effect [15]: 32.6
- inhibition [17]: 27%
- Effect [18]: 10
- inhibition [20]: 22%
- Effect [21]: 14.5
- inhibition [22]: 28%
- Effect [23]: 31.5
- Effect [24]: 38.1
Structure (SMILES): CC(C)CC(c1cccc(O)c1)C(CC(C)C)c1cccc(O)c1 (stereo unspecified)
- Activity (Mus musculus [5]): inactive
- Activity (Mus musculus [7]): inactive
- Activity (Mus musculus [10]): Weak activity
- Activity (Mus musculus [11]): inactive
- Activity (Mus musculus [16]): inactive
- Activity (Mus musculus [19]): Weak activity

Structure (SMILES): C[C@]12CC[C@@H]3c4ccc(O)cc4CC[C@H]3[C@@H]1CCC2=O
- Activity (Mus musculus [25]): Active

Structure (SMILES): CC/C(=C(\c1ccccc1)c1ccc(OCCN(C)C)cc1)c1ccccc1 [TAMOXIFEN]
- Cell number (MCF7 [26]): 38000
- T/C (MCF7 [27]): 75%
- T/C (MCF7 [28]): 79%
- T/C (MCF7 [29]): 87%
- Cell number (MCF7 [30]): 34600
- Cell number (MCF7 [31]): 32900
